Laboratory results reported in publication PMC9521027 (ACS Omega, 2022).
Positions count from the first letter of the chain named.

Experiments:
URAT1 K393A mutant [1] = molecular target: T1, URAT1 K393A mutant (Homo sapiens, UniProt Q96S37, K393A); assay: 14C-uric acid uptake assay in transfected HEK293 cells; assay type: cell-based; details: K393A, HEK293 cells
T1 sequence (Q96S37 1-553 K393A): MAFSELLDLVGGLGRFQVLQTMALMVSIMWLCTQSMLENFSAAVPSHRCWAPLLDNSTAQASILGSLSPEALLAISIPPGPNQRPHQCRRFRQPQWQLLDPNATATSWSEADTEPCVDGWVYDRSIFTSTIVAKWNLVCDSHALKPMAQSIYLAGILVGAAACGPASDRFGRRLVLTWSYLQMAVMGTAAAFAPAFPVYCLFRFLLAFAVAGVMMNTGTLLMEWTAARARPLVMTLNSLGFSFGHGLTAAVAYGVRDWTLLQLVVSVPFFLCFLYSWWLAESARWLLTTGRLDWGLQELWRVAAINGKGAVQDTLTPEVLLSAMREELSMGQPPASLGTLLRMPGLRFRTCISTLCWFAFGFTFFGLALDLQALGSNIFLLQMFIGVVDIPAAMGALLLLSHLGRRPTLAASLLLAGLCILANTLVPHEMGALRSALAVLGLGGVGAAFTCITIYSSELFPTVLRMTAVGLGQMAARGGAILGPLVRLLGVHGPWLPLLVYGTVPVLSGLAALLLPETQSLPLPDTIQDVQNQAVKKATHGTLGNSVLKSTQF

URAT1 K393H mutant [2] = molecular target: T2, URAT1 K393H mutant (Homo sapiens, UniProt Q96S37, K393H); assay: 14C-uric acid binding assay with membrane protein; details: 2.5 μg membrane protein, 25 μM 14C-uric acid, 30 min
T2 sequence (Q96S37 1-553 K393H): T1 sequence (Q96S37 1-553 K393A) with A393H

URAT1 K393H mutant [3] = molecular target: T2, URAT1 K393H mutant; assay: Competitive inhibition test of unlabeled uric acid on 14C-uric acid uptake; assay type: cell-based
URAT1 WT [4] = molecular target: T3, URAT1 WT (Homo sapiens, UniProt Q96S37); assay: Saturation kinetic experiment of 14C-uric acid uptake; assay type: cell-based; details: wild-type group
T3 sequence (Q96S37 1-553): T1 sequence (Q96S37 1-553 K393A) with A393K

URAT1 K393E mutant = molecular target: T4, URAT1 K393E mutant (Homo sapiens, UniProt Q96S37, K393E); assay: 14C-uric acid binding assay with membrane protein; details: 2.5 μg membrane protein, 25 μM 14C-uric acid, 30 min
T4 sequence (Q96S37 1-553 K393E): T1 sequence (Q96S37 1-553 K393A) with A393E
In short: (§1)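 Membranes came from HEK293 cells transiently transfected (Lipofectamine 3000) with sequence-confirmed site-directed K393 mutant hURAT1 plasmids; control membranes came from cells transfected with pECFP empty vector. Cells were harvested in ice-cold 25 mM HEPES pH 7.3 with 125 mM sodium gluconate, and membranes were extracted with a kit. Protein was incubated at room temperature, then rapid-filtered, washed with ice-cold DPBS, dissolved in 0.1 M NaOH and scintillation-counted. n = 3, mean ± SD.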

URAT1 K393A mutant [5] = molecular target: T1, URAT1 K393A mutant; assay: 14C-uric acid binding assay with membrane protein; details: 2.5 μg membrane protein, 25 μM 14C-uric acid, 30 min
In short: as §1

URAT1 WT [6] = molecular target: T3, URAT1 WT; assay: Competitive inhibition test of unlabeled uric acid on 14C-uric acid uptake; assay type: cell-based

O=c1[nH]c(=O)c2[nH]c(=O)[nH]c2[nH]1 [uric acid]
14C-urate transport capacity lost compared with WT (URAT1 K393A mutant [1]): 70–80%
14C-uric acid binding capacity compared with WT (URAT1 K393H mutant [2]): similar
IC50 (URAT1 K393H mutant [3]): 121 ± 5.98 µM
Vmax (URAT1 WT [4]): 654.12 µM
14C-uric acid binding compared with WT (URAT1 K393E mutant): significant loss
14C-uric acid binding compared with WT (URAT1 K393A mutant [5]): significant loss
IC50 (URAT1 WT [6]): 115 ± 6.36 µM
